Assay results taken from ChEMBL document CHEMBL1921714, “Discovery of aminobenzyloxyarylamides as κ opioid receptor selective antagonists: application to preclinical development of a κ opioid receptor antagonist receptor occupancy tracer” (J Med Chem, 2011).
The source made the active and inactive calls. The calls are words filed in the database; no cut-off is given here.

Columns and labels:
[1] = molecular target: T1, Kappa-type opioid receptor (Homo sapiens, UniProt P41145); assay: Agonist activity at human opioid kappa receptor expressed in CHO cells assessed as stimulation of [35S]-GTPgammaS binding at 10 uM; format: functional, cell-based
How it was run: (§1)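 Agonist mode: membranes from CHO (κ, μ) or HEK293 (δ) cells expressing cloned human receptors, no agonist added, tested at up to 10 μM. [35S]GTP-γ-S (0.5 nM final) binding in HEPES pH 7.4, MgCl2, NaCl, EDTA, DTT, 200 μM GDP. Read by WGA SPA beads after 2 h (δ) or 4 h (κ, μ) at room temperature, then 4 °C overnight.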

[2] = molecular target: T2, Delta-type opioid receptor (Homo sapiens, UniProt P41143); assay: Agonist activity at human opioid delta receptor expressed in HEK293 cells assessed as stimulation of [35S]-GTPgammaS binding at 10 uM; format: functional, cell-based; how it was run: as §1
[3] = molecular target: T3, Mu-type opioid receptor (Homo sapiens, UniProt P35372); assay: Agonist activity at human opioid mu receptor expressed in CHO cells assessed as stimulation of [35S]-GTPgammaS binding at 10 uM; format: functional, cell-based; how it was run: as §1
[4] = system: CHO; assay: Selectivity ratio of Kb for human opioid mu receptor expressed in CHO cells to Kb for human opioid kappa receptor expressed in CHO cells; format: cell-based
How it was run: (§2)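 Kb ratios from antagonist [35S]GTP-γ-S SPA on CHO (κ, μ) or HEK293 (δ) membranes. Agonists at about 80% maximal: U69,593 300 nM (κ), DAMGO 1 μM (μ), DPDPE 30 nM (δ). 11-point curves, top 1 or 10 μM. Nonspecific binding: NorBNI, naltrexone or naltriben, each 10 μM. Kb = IC50/(1+D/EC50); geometric means with SEM.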

[5] = molecular target: T1, Kappa-type opioid receptor; assay: Displacement of [3H]diprenorphine from human opioid kappa receptor expressed in CHO cells after 120 mins by scintillation counting; format: cell-based
How it was run: (§3)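 11-point curves, 0.01 nM–1 μM final. 120 min at 22 °C, then filtration and scintillation counting. Nonspecific binding set by 10 μM naltrexone. Four-parameter IC50; Ki by Cheng–Prusoff.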

[6] = system: HEK293; assay: Selectivity ratio of Kb for human opioid delta receptor expressed in HEK293 cells to Kb for human opioid kappa receptor expressed in CHO cells; format: cell-based; how it was run: as §2
[7] = molecular target: T3, Mu-type opioid receptor; assay: Displacement of [3H]diprenorphine from human opioid mu receptor expressed in CHO cells after 120 mins by scintillation counting; format: cell-based; how it was run: as §3
[8] = system: HEK293; assay: Selectivity ratio of Ki for human opioid delta receptor expressed in HEK293 cells to Ki for human opioid kappa receptor expressed in CHO cells; format: cell-based
[9] = system: CHO; assay: Selectivity ratio of Ki for human opioid mu receptor expressed in CHO cells to Ki for human opioid kappa receptor expressed in CHO cells; format: cell-based
[10] = molecular target: T2, Delta-type opioid receptor; assay: Displacement of [3H]diprenorphine from human opioid delta receptor expressed in HEK293 cells after 120 mins by scintillation counting; format: cell-based; how it was run: as §3
[11] = molecular target: T1, Kappa-type opioid receptor; assay: Antagonist activity at human opioid kappa receptor expressed in CHO cells assessed as inhibition of U69593-induced [35S]GTP-gamma-S binding after 4 hrs by scintillation counting; format: functional, cell-based
[12] = molecular target: T2, Delta-type opioid receptor; assay: Antagonist activity at human opioid delta receptor expressed in HEK293 cells assessed as inhibition of DPDPE-induced [35S]GTP-gamma-S binding after 4 hrs by scintillation counting; format: functional, cell-based
[13] = molecular target: T3, Mu-type opioid receptor; assay: Antagonist activity at human opioid mu receptor expressed in CHO cells assessed as inhibition of DAMGO-induced [35S]GTP-gamma-S binding after 4 hrs by scintillation counting; format: functional, cell-based
[14] = system: Striatum; assay: Drug uptake in rat striatum at 1 ug/kg, iv measured after 40 mins by LC/MS-MS analysis; format: ADME, organism-based; conditions: in vivo, 0.001 mg/kg
How it was run: (§4)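 Groups of four rats received a single iv tracer dose and were killed 20 or 40 min later. Striatum was weighed, homogenized in 4 volumes acetonitrile/0.1% formic acid and centrifuged. The supernatant was diluted and analysed by LC/MS/MS against standards spiked into naive rat brain. %SUV = tissue amount/injected dose × 100.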

[15] = system: Striatum; assay: Drug uptake in rat striatum at 1.5 ug/kg, iv measured after 40 mins by LC/MS-MS analysis; format: ADME, organism-based; conditions: in vivo, 0.0015 mg/kg
How it was run: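 Groups of four rats received a single iv tracer dose and were killed 20 or 40 min later. Striatum was weighed, sonicated in 4 volumes of acetonitrile with 0.1% formic acid, and centrifuged. The supernatant was diluted with water and analysed by C18 LC/MS/MS (precursor-to-product ion transition) against standards spiked into naive rat brain. %SUV = (tissue amount / injected dose) × 100.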

[16] = system: Nucleic Acid; assay: Ratio of drug uptake in striatum to cerebellum in rat at 1.5 ug/kg, iv measured after 40 mins by LC/MS/MS analysis; format: ADME, organism-based; conditions: in vivo, 0.0015 mg/kg
How it was run: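 Rats (groups of four) given a single iv tracer dose, killed 20 or 40 min later. Striatum and cerebellum weighed, homogenised by ultrasonic probe in four volumes acetonitrile with 0.1% formic acid, centrifuged, supernatant diluted with water. Read-out is LC/MS/MS on C18 column monitoring precursor-to-product transitions, quantified against standards spiked into untreated rat brain. Binding potential = (striatum/cerebellum) − 1.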

[17] = system: Nucleic Acid; assay: Ratio of drug uptake in striatum to cerebellum in rat at 30 ug/kg, iv measured after 40 mins by LC/MS/MS analysis; format: ADME, organism-based; conditions: in vivo, 0.03 mg/kg
How it was run: (§5)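 Groups of four rats were given iv tracer and killed 20 or 40 min after dosing. Striatum (total binding) and cerebellum (nonspecific, null region) were extracted in acetonitrile/0.1% formic acid and quantified by LC/MS/MS. Binding potential was calculated as (striatum/cerebellum concentration) − 1.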

[18] = system: Striatum; assay: Drug uptake in rat striatum at 30 ug/kg, iv measured after 40 mins by LC/MS-MS analysis; format: ADME, organism-based; conditions: in vivo, 0.03 mg/kg; how it was run: as §4
[19] = system: Rattus norvegicus; assay: In vivo receptor occupancy of opioid kappa in iv dosed rat striatum after 40 mins by 3-Chloro-4-[4-[ [ (2S)-2-(3-pyridyl)pyrrolidin-1-yl]methyl]phenoxy]- benzamide displacement assay; format: functional
[20] = system: Rattus norvegicus; assay: Reversal of […] in po dosed rat; format: functional
[21] = system: Rattus norvegicus; assay: Antinociceptive activity in po dosed rat assessed as reversal of agonist […]-induced pain by formalin test; format: functional
[22] = system: Nucleic Acid; assay: Ratio of drug uptake in striatum to cerebellum in rat at 3 ug/kg, iv measured after 40 mins by LC/MS/MS analysis; format: ADME, organism-based; conditions: in vivo, 0.003 mg/kg; how it was run: as §5
[23] = system: Striatum; assay: Drug uptake in rat striatum at 3 ug/kg, iv measured after 40 mins by LC/MS-MS analysis; format: ADME, organism-based; conditions: in vivo, 0.003 mg/kg; how it was run: as §4

T1 sequence (P41145 whole entry): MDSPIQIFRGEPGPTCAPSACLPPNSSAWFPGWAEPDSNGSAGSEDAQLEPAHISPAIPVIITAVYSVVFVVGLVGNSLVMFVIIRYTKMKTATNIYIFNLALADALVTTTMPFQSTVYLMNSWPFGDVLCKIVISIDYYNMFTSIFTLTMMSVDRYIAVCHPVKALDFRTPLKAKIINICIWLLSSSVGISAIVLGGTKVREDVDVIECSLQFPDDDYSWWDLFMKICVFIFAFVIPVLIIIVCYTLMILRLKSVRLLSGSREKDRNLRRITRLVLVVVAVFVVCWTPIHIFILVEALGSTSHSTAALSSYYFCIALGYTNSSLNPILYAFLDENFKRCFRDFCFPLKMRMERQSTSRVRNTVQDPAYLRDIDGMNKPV
T2 sequence (P41143 whole entry): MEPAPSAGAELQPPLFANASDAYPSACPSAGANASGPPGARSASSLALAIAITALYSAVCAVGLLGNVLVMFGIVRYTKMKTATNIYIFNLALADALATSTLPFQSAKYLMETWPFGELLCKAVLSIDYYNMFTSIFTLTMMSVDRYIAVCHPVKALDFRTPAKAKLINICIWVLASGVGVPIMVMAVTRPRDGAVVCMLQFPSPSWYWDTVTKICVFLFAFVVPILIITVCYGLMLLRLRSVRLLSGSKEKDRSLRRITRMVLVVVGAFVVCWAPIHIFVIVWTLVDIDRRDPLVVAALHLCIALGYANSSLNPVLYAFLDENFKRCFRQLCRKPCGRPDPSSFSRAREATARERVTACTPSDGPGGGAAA
T3 sequence (P35372 whole entry): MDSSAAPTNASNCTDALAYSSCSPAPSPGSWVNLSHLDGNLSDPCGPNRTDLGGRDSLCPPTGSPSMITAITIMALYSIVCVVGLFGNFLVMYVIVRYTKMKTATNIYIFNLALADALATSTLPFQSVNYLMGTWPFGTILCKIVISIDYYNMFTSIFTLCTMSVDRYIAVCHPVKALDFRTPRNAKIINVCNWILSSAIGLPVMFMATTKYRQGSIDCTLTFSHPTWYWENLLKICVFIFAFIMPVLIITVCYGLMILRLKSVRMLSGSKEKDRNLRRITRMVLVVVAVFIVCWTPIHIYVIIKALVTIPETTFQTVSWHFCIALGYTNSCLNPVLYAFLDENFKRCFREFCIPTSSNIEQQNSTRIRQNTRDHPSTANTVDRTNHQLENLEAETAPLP

SMILES	Activity [1]	Activity [2]	Activity [3]	Ratio [4]	Ki [5]	Ratio [6]	Ki [7]	Ratio Ki [8]	Ratio Ki [9]	Ki [10]	Kb [11]	Kb [12]	Kb [13]	other results
Oc1ccc2c3c1O[C@H]1c4[nH]c5c(c4C[C@@]4(O)[C@@H](C2)N(CC2CC2)CC[C@]314)C[C@@]1(O)[C@H]2Cc3ccc(O)c4c3[C@@]1(CCN2CC1CC1)[C@H]5O4	inactive	inactive	inactive											
Cc1cc(C)cc([C@H]2CCCN2Cc2ccc(Oc3ccc(C(N)=O)cc3F)cc2)c1	inactive	inactive	inactive	2	14 nM	5	101 nM	12	7	165 nM	44.8 nM	220 nM	69.6 nM	
NC(=O)c1ccc(Oc2ccc(CN3CCC[C@@H]3c3cccnc3)cc2)c(Cl)c1	inactive	inactive	inactive		44.9 nM		> 500 nM	> 11	> 11	> 500 nM				
CC1(C)CN(Cc2ccc(Oc3ccc(C(N)=O)cn3)cc2)[C@@H]1c1ccccc1	inactive	inactive	inactive	15	1.05 nM	137	43.1 nM			> 500 nM	2.46 nM	338 nM	36.6 nM	SUV [14]: 270%
COC(=O)N1CCN(C(=O)Cc2ccc(Cl)c(Cl)c2)[C@H](CN2CCCC2)C1	inactive	inactive	inactive		0.502 nM		34.7 nM	841	69	422 nM				SUV [15]: 50%; Ratio [16]: 1.5
Cc1cc(C)cc([C@@H]2CCCN2Cc2ccc(Oc3ccc(C(N)=O)cc3F)cc2)c1 [ATICAPRANT]	inactive	inactive	inactive	21	0.949 nM	135	22.7 nM	175	24		0.813 nM	110 nM	17.4 nM	
NC(=O)c1ccc(Oc2ccc(CN3CCCC3c3cccnc3)cc2)nc1 (racemic)	inactive	inactive	inactive	19	1.49 nM	69	39.6 nM	> 330	27	> 500 nM	5.89 nM	407 nM	110 nM	Ratio [17]: 2.2; SUV [18]: 13%
NC(=O)c1ccc(Oc2ccc(CN3CCCC3c3cccnc3)cc2)c(Cl)c1 (racemic)	inactive	inactive	inactive		0.622 nM		31.5 nM	404	51	251 nM				
CC1(C)CN(Cc2ccc(Oc3ccc(C(N)=O)cn3)cc2)[C@H]1c1ccccc1	inactive	inactive	inactive	3	26.7 nM	> 65	107 nM			> 500 nM	15.2 nM	> 1000 nM	43.8 nM	
CC1(C)CN(Cc2ccc(Oc3ccc(C(N)=O)cn3)cc2)C1c1ccccc1 (racemic)	inactive	inactive	inactive		1.41 nM		52.7 nM			> 500 nM				
NC(=O)c1ccc(Oc2ccc(CN3CCCC3c3ccccc3)cc2)nc1 (racemic)	inactive	inactive	inactive	9	9.21 nM	37	232 nM	> 50	25	> 500 nM	17 nM	635 nM	150 nM	
NC(=O)c1ccc(Oc2ccc(CN3CCC[C@H]3c3cccc(F)c3)cc2)c(F)c1	inactive	inactive	inactive	14	0.565 nM	187	35.8 nM	373	63	211 nM	1.57 nM	293 nM	21.3 nM	ED50 [19]: 0.06 mg/kg; ED50 [20]: 30 mg/kg; ED50 [21]: 0.24 mg/kg; Ratio [22]: 0.2
NC(=O)c1ccc(Oc2ccc(CNCc3ccccc3)cc2)nc1	inactive	inactive	inactive	1	1.78 nM	14	2.43 nM	16	1	27.6 nM	4.33 nM	60.3 nM	3.8 nM	
CC(C)[C@@H](CN1CC[C@@](C)(c2cccc(O)c2)[C@@H](C)C1)NC(=O)[C@H]1Cc2ccc(O)cc2CN1C	inactive	inactive	inactive	69	0.153 nM	3820	30.8 nM	> 3200	201	> 500 nM	0.162 nM	619 nM	11.2 nM	SUV [23]: 23%
NC(=O)c1ccc(Oc2ccc(CN3CCC[C@@H]3c3cccc(F)c3)cc2)c(F)c1	inactive	inactive	inactive	> 5	53.7 nM	> 5	> 500 nM	> 9	> 9	> 500 nM	88.7 nM	> 1000 nM	> 500 nM	
CC(C)[C@@H](CN1CC[C@@](C)(c2cccc(O)c2)[C@@H](C)C1)NC(=O)[C@H]1Cc2ccc(O)cc2CN1	inactive	inactive	inactive											
NC(=O)c1ccc(Oc2ccc(CN3CCCC3c3cccc(F)c3)cc2)c(F)c1 (racemic)	inactive	inactive	inactive	18	0.617 nM	149	41.1 nM	303	67	187 nM	3.52 nM	525 nM	63.5 nM	
